# A selection: hits, their analogues and other compounds. The true share with any hit is near 1.2%.
# Rtt109 Vps75 – C. albicans Rtt109 histone acetyltransferase inhibition; Q5AAJ8; purified Rtt109/Vps75, ThioGlo CoA-SH fluorescence, 4 h; inhibition, % at 34.9 µM; 0.16% of 330,000 active; AID 540336;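 active = inhibition of at least 50% in every replicate; inconclusive = best replicate reaches 50% inhibition but some replicates fall short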
# Target sequence (Q5AAJ8 whole entry, looked up): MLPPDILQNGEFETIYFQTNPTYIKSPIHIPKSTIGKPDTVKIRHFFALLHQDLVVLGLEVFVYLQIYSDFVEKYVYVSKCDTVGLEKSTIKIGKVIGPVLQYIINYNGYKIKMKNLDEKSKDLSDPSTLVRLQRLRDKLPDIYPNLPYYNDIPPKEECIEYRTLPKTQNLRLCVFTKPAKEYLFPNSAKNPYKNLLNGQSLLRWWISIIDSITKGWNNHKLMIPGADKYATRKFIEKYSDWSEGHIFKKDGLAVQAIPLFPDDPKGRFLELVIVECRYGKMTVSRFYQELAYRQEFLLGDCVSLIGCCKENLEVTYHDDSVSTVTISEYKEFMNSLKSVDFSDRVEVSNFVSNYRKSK
# HNF4A DNA FP – change in binding of human HNF4 alpha to DNA; P41235; HNF4a-FITC DNA binding, fluorescence polarization, 1 h; activity change, % at 10 µM; 0.3% of 360,000 active; AID 1224865; in the data active = activity change above about 30%, passing the limit was not always enough
# TPT1 inhibitor – inhibitors of Candida albicans tRNA 2'-phosphotransferase TPT1. recombinant caTPT1, FP RNA substrate dephosphorylation. AID 1962. inhibition, % at 5 µM. 0.81% of 300,000 active;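 active = inhibition above the mean of all tested compounds plus 3 SD, set per screening campaign, cut at about 24% in these data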
# CSN inh – inhibitors of human CSN-mediated cullin deneddylation. inhibition, % at 12.5 µM. Purified CSN, SCF-Nedd8-OG deneddylation, fluorescence polarization. 0.38% of 360,000 active. Q92905;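 active = pattern-corrected inhibition above about 35%, with an unprinted fluorescence ratio check between 0.5 and 1.5, limit read from the data, passing the limit was not always enough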
# Target sequence (Q92905 whole entry, looked up, one chain of several): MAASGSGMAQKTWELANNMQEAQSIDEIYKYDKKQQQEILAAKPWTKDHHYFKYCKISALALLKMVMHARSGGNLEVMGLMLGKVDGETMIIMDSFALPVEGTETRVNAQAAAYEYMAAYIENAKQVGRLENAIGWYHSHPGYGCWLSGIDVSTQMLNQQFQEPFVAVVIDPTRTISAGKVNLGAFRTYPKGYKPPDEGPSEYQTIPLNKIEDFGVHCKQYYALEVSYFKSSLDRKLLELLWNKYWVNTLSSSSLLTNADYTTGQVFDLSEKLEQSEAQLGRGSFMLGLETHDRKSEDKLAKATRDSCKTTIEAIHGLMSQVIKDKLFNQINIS
#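 Assay system: purified human Csn5 enzyme expressed in HEK293T cells; Input: 0.24 nM Csn5 enzyme, final concentration; Reagent: 10 nM SCFSkp2-Nedd8OG; Compound dosing: 12.5 µM single point; Times: reaction 90 min, room temperature; Technique: fluorescence polarization readout.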
# TPT1 inh confirm – confirmation of Candida albicans TPT1 inhibitors | recombinant caTPT1, fluorescence polarization, RNase T1 coupled | 74% of 2,400 active | inhibition, % at 5 µM | shares compounds with TPT1 inhibitor;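 active = inhibition above the primary screen limit, the mean inhibition of all tested compounds plus 3 SD, cut at about 25% in these data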
# RNase T1 inh – counter-screen for TPT1 inhibitors: inhibitors of Aspergillus oryzae RNase T1; inhibition, % at 5 µM; RNase T1 cleavage, fluorescence polarization, 1536-well; shares compounds with TPT1 inhibitor; AID 2153; 83% of 2,400 active;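 active = inhibition above the solvent-only control well mean plus 3 SD, limit set per screening run, cut at about 23% in these data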;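 note: inhibitors block cleavage so intact labeled substrate keeps polarization high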
# CSN5 deneddyl – validation of inhibitors of human CSN-mediated cullin deneddylation | Csn5 deneddylation of SCF-Nedd8OG, fluorescence polarization, 90 min | shares compounds with CSN inh | 62% of 540 active | inhibition, % at 16.6 µM; in the data active = inhibition above about 50%
# MMP2 cntr CSN – counter-screen for CSN deneddylation inhibitors: human MMP-2 inhibition; shares compounds with CSN inh; recombinant MMP-2, FRET substrate fluorescence, 60 min; inhibition, % at 16.6 µM; 33% of 540 active;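 active = corrected plate-normalized z-score of 5 or more, or -5 or less, or inhibition of 15% or more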
# Thrombin counter – thrombin (bovine) inhibition, counter-screen for CSN hits | 49% of 540 active | AID 720656 | inhibition, % at 16.6 µM | bovine thrombin cleavage of Ub4-pepOG, fluorescence polarization | shares compounds with CSN inh;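 active = inhibition at or above a set limit, with a fluorescence interference ratio between 0.5 and a set maximum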
# A number is an active result; n = inactive; u = inconclusive; x = not tested or not shown; + = active, no number.
SMILES,Rtt109 Vps75,HNF4A DNA FP,TPT1 inhibitor,CSN inh,TPT1 inh confirm,RNase T1 inh,CSN5 deneddyl,MMP2 cntr CSN,Thrombin counter
COC(=O)c1c(NC(=O)c2ccc(N(C)S(=O)(=O)c3ccc(C)cc3)cc2)sc2c1CCCC2,n,n,n,n,x,x,x,x,x
Cc1ccc2nc(/C(C#N)=C\c3ccc([N+](=O)[O-])o3)[nH]c2c1,n,n,55,52,47,59,n,18,44
CC1CCCCC12NC(=O)N(CC(=O)N1CCN(S(=O)(=O)c3ccc(Cl)s3)CC1)C2=O (centres undefined),x,n,x,n,x,x,x,x,x
Cn1c(O)c(/C=N/NC(=O)c2cc3ccccc3cc2O)c2ccccc21,n,n,121.5,39.6,127.4,124.7,74.9,n,44.7
Cc1ccc2nc(/C(C#N)=C/c3ccc(-c4ccccc4C(=O)O)o3)[nH]c2c1,n,97,133,76,139,132,63,-32,n
CCC1CCCCN1CCCNC(=O)CNC(=O)c1nn(-c2ccc(OC)cc2)c(=O)c2ccccc12 (centres undefined),n,n,n,n,x,x,x,x,x
COc1ccc(N=Cc2c(O)c3ccccc3n2C(C)=O)cc1,n,96.7,121.8,60.8,130.9,128.5,50.3,n,56.4
CN(c1ccc(F)cc1)S(=O)(=O)c1ccc(Cl)c(C(=O)NCC2(N3CCOCC3)CCCCC2)c1,n,n,x,n,x,x,x,x,x
C=CCn1c(SCc2nc3sc(C(=O)O)c(C)c3c(=O)[nH]2)nnc1-c1ccc(F)cc1,n,n,n,n,x,x,x,x,x
O=C1CC(=O)N(Cc2ccco2)C(=O)N1,n,n,92.4,66.0,47.5,58.5,n,24.9,44.0
O=[N+]([O-])c1ccc(N/N=C/c2c[nH]c3ccccc23)cc1,n,77.8,125.0,57.3,105.6,108.5,55.9,n,56.8
Cc1cc2nc3s/c(=C/c4ccc(-c5ccccc5C(=O)O)o4)c(=O)n3c2cc1C,n,n,111.5,99.1,125.1,123.3,n,n,64.0
CN(C)c1ccc(/C=C/C(=O)c2cc(Cl)ccc2O)cc1,x,74.9,39.8,70.8,50.0,60.5,67.7,n,41.7
COC(=O)c1ccc(-c2ccco2)n1Cc1nc(-c2ccc(OC)c(OC)c2)oc1C,n,n,n,n,x,x,x,x,x
Cc1ccc(/C=C/c2ccc(N(C)C)cc2)[n+](C)c1,n,89.1,36.3,46.8,45.8,55.8,40.0,-92.5,67.7
COC(=O)[C@]1(C)N[C@H](CN(C)C(=O)c2ccc(F)cc2)[C@@H]2C(=O)N(Cc3ccccc3)C(=O)[C@@H]21,n,n,x,n,x,x,x,x,x
COC(=O)C1(C)NC(c2ccccc2F)C2C(=O)N(c3ccccc3)C(=O)C21 (centres undefined),n,n,n,n,x,x,x,x,x
CCOc1cc(/C=C2\SC(=S)N(Nc3ccccc3)C2=O)ccc1O,n,n,34,37,37,50,75,n,61
COc1cc(/C=C2/C(=O)NN(c3ccc(Cl)cc3)C2=O)cc(Br)c1O,n,n,66.8,44.9,112.5,123.2,n,n,22.8
CN(C)c1ccc(/C=C2\C(=N)N3N=C(CC(=O)N4CCCCC4)SC3=NC2=O)cc1,n,n,122,90,140,148,76,-57,94
CCOc1cc(/C=C(/C#N)C(=O)Nc2ccc(O)cc2)cc(Br)c1O,n,54,+,63,171,164,n,n,68
CC1=NN(c2ccccc2)C(=O)/C1=C\C=C1/N(C)c2ccccc2C1(C)C,x,108.7,74.3,80.3,74.1,84.1,65.1,n,71.1
CCCS(=O)(=O)N1CCCC(C(=O)Oc2ccc(C)c(C)c2)C1 (centres undefined),n,n,n,n,x,x,x,x,x
COc1ccc(C(=O)Nc2cc(C(C)=O)c(C)oc2=O)cc1,n,n,n,n,x,x,x,x,x
O=C1/C(=C\c2ccc(O)cc2)SC(=S)N1/N=C/c1ccc(O)cc1,n,106,65,94,62,68,n,n,86
SMILES,Rtt109 Vps75,HNF4A DNA FP,TPT1 inhibitor,CSN inh,TPT1 inh confirm,RNase T1 inh,CSN5 deneddyl,MMP2 cntr CSN,Thrombin counter
COc1ccc(-c2nc(-c3ccccn3)ncc2S(C)(=O)=O)cc1,n,n,n,n,x,x,x,x,x
O=C1/C(=C\c2ccco2)SC(=S)N1Cc1ccccc1,n,n,n,n,x,x,x,x,x
CCCSc1nnc(NC(=O)c2ccco2)s1,n,n,n,n,x,x,x,x,x
CCn1c(SC(C)C(=O)NCC2CCCO2)nc2ccccc21 (centres undefined),n,n,x,n,x,x,x,x,x
CSc1nnc(C)c(/C=C/Nc2ccc(F)cc2F)n1,n,n,n,n,x,x,x,x,x
N#C/C(=C\c1ccc(N2CCOCC2)o1)C(=O)NCCc1ccccc1,n,n,+,98,181,171,+,n,n
O=C(N/N=C/c1cc(Br)cc(Cl)c1O)c1ccc2c(c1)OCO2,n,n,35.2,100.3,32.5,44.6,n,29.2,19.9
Cc1cc(/C=C2\SC(=S)N(C)C2=O)c(C)n1-c1cccc(O)c1,n,72.3,78.0,37.1,114.4,117.2,70.9,n,94.3
O=C(COc1cccc(Cl)c1)Nc1ccccc1N1CCCCC1,n,n,n,n,x,x,x,x,x
Cc1ccc(OCCC(=O)OCC(=O)c2c(N)n(C)c(=O)n(C)c2=O)cc1,n,n,n,n,x,x,x,x,x
C=CCn1c(=O)/c(=C\c2ccccn2)s/c1=C(/C#N)C(=O)NCC1CCCO1 (centres undefined),n,n,n,n,x,x,x,x,x
NC(N)=NCCCS(=O)(=O)Nc1ccc(Nc2c3ccccc3nc3cc([N+](=O)[O-])ccc23)cc1,n,n,x,n,x,x,x,x,x
O=C(CCN1C(=O)/C(=C\c2ccco2)SC1=S)Nc1ccc(C(=O)O)c(O)c1,n,n,25,57,n,n,72,n,n
Cc1cc(C)c(S(=O)(=O)N2CCOC2CNC(=O)C(=O)NCc2ccncc2)c(C)c1 (centres undefined),n,n,n,n,x,x,x,x,x
COc1cc(/C=C2/SC(=S)N(CC3CCCO3)C2=O)ccc1O (centres undefined),n,41,39,58,41,51,65,n,75
O=[N+]([O-])c1ccc(N/N=C/C=C/c2ccco2)cc1,n,88.9,118.9,56.3,123.3,122.1,51.5,n,43.5
COc1cccc(NC(=O)CCC(=O)Nc2cccc(OC)c2)c1,n,n,n,n,x,x,x,x,x
COc1ccccc1-c1ccc(/C=C2\C=CC(=O)O2)o1,n,n,114.1,77.1,117.3,113.0,n,n,53.2
O=C(NN1C(=O)/C(=C/c2ccc(O)c(O)c2)SC1=S)c1ccccc1,n,n,31,50,44,57,63,20,33
COc1cc(/C=C2\SC(=S)N(Nc3ncc(C(F)(F)F)cc3Cl)C2=O)ccc1O,n,82,27,67,32,43,78,n,61
O=C1C=CC(O)C2(CO)OC12 (centres undefined),x,n,x,n,x,x,x,x,x

# High-throughput results as filed in PubChem.
